Experimental findings from ChEMBL document CHEMBL4513216, “Probing the Open Global Health Chemical Diversity Library for Multistage-Active Starting Points for Next-Generation Antimalarials” (ACS Infect Dis, 2020) are described below.

A short description of the data set: Toxicity liver stage against HepG2, at 10uM. In kind it is cell-based. Further details: test concentration 10 uM, cell line HepG2-A16-CD81EGFP. As to conditions: human, HepG2-A16-CD81EGFP cells; read-out: INHIBITION
In outline: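 Uninfected HepG2-A16-CD81EGFP cells, 3 × 10^3 per well, 1536-well, plated on prespotted compound at 10 μM final, parasite-free screening media added to match infected plates; puromycin 10 μM positive, DMSO 0.5% negative; run in parallel with 48 h PbLuc assay at 37 °C, 5% CO2; viability by CellTiter-Glo luminescence, normalized to controls.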
Take `CC(=O)N1CCCC(C(=O)Nc2ccccc2Cc2ccccc2)C1` (stereo not given): the cytotoxicity at 10 µM is 3.88%.

With `COCCOc1ccc(-c2noc([C@@H]3CCCN3C3CCC3)n2)cn1`, the cytotoxicity at 10 µM was -4.26%.

Consider `CCOCCCNC(=O)CCCC(=O)n1nc(C)c2ccccc21`, for which the cytotoxicity at 10 µM is -1.29%.

Consider `CO[C@@H]1CN(c2ccccc2)S(=O)(=O)[C@@]12CCN(C)C2`, for which the cytotoxicity at 10 µM is 3.33%.

As to `COc1cccc(CN2CC(O)CN(S(C)(=O)=O)CC2=O)c1OC` (stereo not given), the cytotoxicity at 10 µM was -0.686%.

Turning to `COC(=O)CCNC(=O)c1nc(NS(=O)(=O)c2ccccc2)sc1C`, the cytotoxicity at 10 µM worked out at 8.23%.

In the case of `O=c1c(NCCc2ccc(O)cc2)c(NCc2ccncc2)c1=O`, the cytotoxicity at 10 µM is -5.46%.

Turning to `CCc1nnc2ccc(N3CCN(S(=O)(=O)c4ccc(Cl)s4)CC3)nn12`, the cytotoxicity at 10 µM came out at 5.01%.

As to `Cc1nc(N(C)C)nc(C)c1NS(=O)(=O)c1ccccc1Cl`, the cytotoxicity at 10 µM came to 4.22%.

With `CNC(=O)[C@H]1C[C@@H]2CN(C(=O)c3ccsc3)C[C@@H]2N1S(C)(=O)=O`, the cytotoxicity at 10 µM was -2.42%.

With `CC(C)OCCCNC(=O)C1CCCN(c2ccc3nncn3n2)C1` (stereo not given), the cytotoxicity at 10 µM is 1.77%.

Take `CC(C)Cc1noc(C2CCCCN2C(=O)CCc2cnn(C)c2)n1` (stereo not given): the cytotoxicity at 10 µM amounted to 3.6%.

For the compound `O=C(O)CCCN1C[C@@H](c2ccccc2F)[C@@]2(CCCCC(=O)N2)C1`, the cytotoxicity at 10 µM is 4.6%.

For `Cc1cc(Cc2ccc(F)cc2)cc(C2CCCNC2)n1` (stereo not given), the cytotoxicity at 10 µM is -3.14%.

Turning to `CCCn1nc(C)c(C(=O)N(C)[C@@H]2CC[C@@H](N3CCCC3)[C@@H]2O)c1C`, the cytotoxicity at 10 µM came out at 2.28%.

Regarding `Fc1cc(F)cc(CN2CCC(c3cc4ncccc4cn3)CC2)c1`, the cytotoxicity at 10 µM is -1.13%.

On to `C[C@@H]1CN2C[C@H](O)CC2CN1Cc1ccncc1` (stereo not given in full), for which the cytotoxicity at 10 µM was determined as 0.207%.

With `CCc1nnc(Nc2cc(C)nc(C3CCN(c4cnccn4)C3)n2)s1` (stereo not given), the cytotoxicity at 10 µM came out at 4.24%.

In the case of `CC(C)CC(=O)N1CCCC1c1nccnc1Nc1ncccn1` (stereo not given), the cytotoxicity at 10 µM was -13.8%.

For `CNc1cc(CNC(=O)c2ccnc(OC)c2)nc(-c2ccncc2)n1`, the cytotoxicity at 10 µM was -7.08%.

As to `Cc1cc(-c2cnc(N3CCCC3)nc2-c2ccc(C)s2)on1`, the cytotoxicity at 10 µM was -0.279%.

With `CC(C)CNC(=O)c1sccc1-n1cnnn1`, the cytotoxicity at 10 µM came to 0.00426%.

With `O=S(=O)(NCCCn1cncn1)c1ccc2c(c1)OCCO2`, the cytotoxicity at 10 µM came out at 5.38%.

As to `O=C(Cn1ccc(=O)[nH]c1=O)NCc1cccnc1OCC(F)(F)F`, the cytotoxicity at 10 µM was -5.88%.

`Cc1csc(N(C)C(=O)C2CC(=O)N(c3ccccc3F)C2)n1` (stereo not given): the cytotoxicity at 10 µM came to 9.95%.

Regarding `CN(C(=O)c1ccncc1)c1ccccc1S(C)(=O)=O`, the cytotoxicity at 10 µM was 7.39%.

With `COc1ncc(NCc2ccsc2)cc1C(N)=O`, the cytotoxicity at 10 µM is 1.25%.

`CCCn1nnnc1COC(=O)C1COc2ccc(Cl)cc2C1` (stereo not given): the cytotoxicity at 10 µM was -8.68%.

As to `Cc1[nH]ncc1C(=O)NCC1CCC2(CC1)OCCO2`, the cytotoxicity at 10 µM is -8.2%.

In the case of `Cc1n[nH]c(C2CN(C(=O)COCC(F)(F)F)CCO2)n1` (stereo not given), the cytotoxicity at 10 µM amounted to 1.26%.

Turning to `CC(CC(=O)N1CCCN(Cc2cscn2)CC1)n1cccc1` (stereo not given), the cytotoxicity at 10 µM is -8.01%.

For `COc1ccc(NCC(=O)NCC(=O)N2CCCC2)c(C(F)(F)F)c1`, the cytotoxicity at 10 µM stood at 6.78%.

As for `COc1cc(CNC(=O)N2CCCC2c2cc(C)no2)ccn1` (stereo not given), the cytotoxicity at 10 µM was found to be 1.95%.

As for `O=S(=O)(Cc1cccc(F)c1)NCC(O)Cc1ccccc1` (stereo not given), the cytotoxicity at 10 µM is 9.01%.

`O=C(CCNS(=O)(=O)c1ccc(F)cc1)NCc1ccoc1`: the cytotoxicity at 10 µM was -6.08%.

In the case of `CC(O)CN1CCN(C(=O)c2cnn(-c3ccccc3Cl)c2)CC1` (stereo not given), the cytotoxicity at 10 µM is -8.9%.

As for `Cc1ccc(C2COCCN2C(=O)c2ccc(C#N)cc2)o1` (stereo not given), the cytotoxicity at 10 µM was -5.08%.

In the case of `Cc1nn(C)c(N2CCOCC2)c1CNCc1cccnc1`, the cytotoxicity at 10 µM is 7.11%.

As to `Cc1cc(S(=O)(=O)NC(=O)CCc2cccnc2)c(C)s1`, the cytotoxicity at 10 µM was determined as 8.28%.

Turning to `CC(C)(C)C(=O)NS(=O)(=O)c1ccc(F)cc1C(F)(F)F`, the cytotoxicity at 10 µM is -1.18%.

For the compound `Cc1cc(SC(C)(C)C)ccc1NCC(=O)NC(N)=O`, the cytotoxicity at 10 µM was -17.1%.

`Cc1nnc(C(C)N2CCc3[nH]c4ccccc4c3C2)o1` (stereo not given): the cytotoxicity at 10 µM was -9.42%.

Turning to `COc1cccc(NC(=O)NCC(Cc2cnn(C)c2)C(N)=O)c1` (stereo not given), the cytotoxicity at 10 µM is -6.52%.

With `Cc1noc(C)c1CC(=O)N1CCCN(C)c2ccc(Cl)cc21`, the cytotoxicity at 10 µM is 9.71%.

On to `Cc1noc(C)c1CNC(=O)C1(NS(C)(=O)=O)CCCCC1`, for which the cytotoxicity at 10 µM was determined as 6.55%.

Regarding `CC(C1CC1)N(CC(=O)NCC(F)(F)F)C1CC1` (stereo not given), the cytotoxicity at 10 µM was -4.42%.

On to `Cc1nc(NC(=O)C(C)S(C)(=O)=O)sc1Cc1ccccc1F` (stereo not given), for which the cytotoxicity at 10 µM is 9.8%.

On to `Cc1ccc(C(=O)NS(C)(=O)=O)cc1I`, for which the cytotoxicity at 10 µM is 6.22%.

In the case of `CCOC(=O)CN1CCC(NC(=O)OC(C)(C)C)CC1`, the cytotoxicity at 10 µM stood at 0.449%.

Turning to `CN(C1CCCC1)C(C)(C)C(=O)NCCNC(N)=O`, the cytotoxicity at 10 µM is -46.3%.

Turning to `COC1COC2(CCN(C(=O)c3ccc4ccccc4c3)CC2)C1` (stereo not given), the cytotoxicity at 10 µM is -98.4%.

As for `CCOCC(=O)N1CCc2nc(C)nc(NC(C)C)c2CC1`, the cytotoxicity at 10 µM was -98.7%.

In the case of `CS(=O)(=O)N1CCC2(CCN(C(=O)c3cccs3)CC2)CC1`, the cytotoxicity at 10 µM was -108%.

As to `COC1COC2(CCN(S(=O)(=O)c3ccc(F)cc3)CC2)C1` (stereo not given), the cytotoxicity at 10 µM is -95.9%.

With `Cc1cnc(N2CCc3onc(COc4cccnc4)c3C2)nc1`, the cytotoxicity at 10 µM was -111%.

`O=C(c1ccncc1)N1C[C@@H]2OCCN(CCN3CCCC3)[C@@H]2C1`: the cytotoxicity at 10 µM was -77.1%.

Consider `CN(Cc1cncnc1)[C@H]1CN(Cc2ccco2)[C@@H]2CCCO[C@@H]21`, for which the cytotoxicity at 10 µM is -78.7%.

As for `CC(=O)N1CCCC2(CCN(C(=O)c3ccc(Cl)c(C(F)(F)F)c3)C2)C1` (stereo not given), the cytotoxicity at 10 µM was -74.4%.

Take `CCc1ocnc1C(=O)N1CCC(n2cc(-c3ccsc3)nn2)CC1`: the cytotoxicity at 10 µM came to 1.47%.

`COc1ncc(-c2nccn2-c2ccccc2CN2CCOCC2)cn1`: the cytotoxicity at 10 µM worked out at 3.31%.

With `COCCn1c(=O)n(Cc2ccc(Cl)s2)c2cc(C(=O)O)ccc21`, the cytotoxicity at 10 µM is -5.54%.

As to `CCN1CC(C(=O)N2CCc3cc(C(N)=O)n(C)c3C2)CC1=O` (stereo not given), the cytotoxicity at 10 µM was -47.5%.

For the compound `Cc1nc2c(c(NCc3ccc(-c4ccccn4)s3)n1)CCNCC2`, the cytotoxicity at 10 µM is -59.5%.

With `Cc1c(C(=O)N2C[C@@H](CN(C)CCO)[C@@H](CO)C2)sc2ccccc12`, the cytotoxicity at 10 µM was -11%.

`CCCc1nc(CN(CC)Cc2ccoc2)no1`: the cytotoxicity at 10 µM is -2.52%.

Consider `COC[C@]1(O)CCN(Cc2cnc(N3CCOCC3)nc2)CC1(C)C`, for which the cytotoxicity at 10 µM is 1.4%.

As to `NC(=O)CN1CC2(CCC1=O)CCN(C(=O)c1ccccc1F)CC2`, the cytotoxicity at 10 µM is 23.5%.

Turning to `COCCn1ccnc1CN1CCc2[nH]cnc2C1c1cnn(C)c1C` (stereo not given), the cytotoxicity at 10 µM was -2.77%.

For `Cc1nccn1-c1ccccc1CNC(=O)c1cn(CCN)nn1`, the cytotoxicity at 10 µM was determined as 1.58%.

Regarding `O=C1NCCCC[C@@H]1NC(=O)C1(N2CCCCC2)Cc2ccccc2C1`, the cytotoxicity at 10 µM was -4.3%.

With `CC(C)n1ccnc1C1CCCN(c2ccncc2F)C1` (stereo not given), the cytotoxicity at 10 µM was -4.96%.

`Cc1cc(N2CCC(O)(C(=O)O)CC2)nc2ccccc12`: the cytotoxicity at 10 µM is -41.5%.

`CCOc1ccc(CC(=O)N2C[C@H](C3CC3)[C@@H](N)C2)cc1`: the cytotoxicity at 10 µM was -7.76%.

Take `COC[C@]1(O)CCN(c2cc(N3CCOCC3)ncn2)CC1(C)C`: the cytotoxicity at 10 µM is -3.81%.

With `CN1CCC(C)(CN(C)Cc2ccc(CCC(C)(C)O)cc2)C1` (stereo not given), the cytotoxicity at 10 µM was -6.44%.

As to `O=C(NCc1nncn1C1CCCCC1)C1COc2ccccc2C1` (stereo not given), the cytotoxicity at 10 µM was found to be 3.16%.

With `N#Cc1cc2c(nc1SCc1cc(O)nc(O)n1)CCCC2`, the cytotoxicity at 10 µM is -3.94%.

On to `Cc1cnn(CCNCc2cccc(C#N)c2)c1`, for which the cytotoxicity at 10 µM is -2.01%.

Turning to `Cc1noc2ncc(C(=O)N3CCCC(n4ccnc4C)C3)cc12` (stereo not given), the cytotoxicity at 10 µM was -13.4%.

In the case of `Cc1noc(Cl)c1CCC(=O)N1CCC(CC(N)=O)CC1`, the cytotoxicity at 10 µM is -0.0707%.

Take `CCOc1ccc(NC(=O)NCc2csc(NC)n2)cc1C`: the cytotoxicity at 10 µM was -3.91%.

Take `O=C(NCC1CCSCC1)N(CCCO)C1CCc2ccccc21` (stereo not given): the cytotoxicity at 10 µM came to 5.77%.

Regarding `COc1ccc(CN(C)CC(=O)NC2(C)CCS(=O)(=O)C2)cc1F` (stereo not given), the cytotoxicity at 10 µM was 7.44%.

Consider `Cc1csc(N2CCN(C(=O)CCc3nccs3)CC2)n1`, for which the cytotoxicity at 10 µM was -3.68%.

Take `Cc1nc(COc2ccc(CNCC3CN(C)CCO3)cc2)cs1` (stereo not given): the cytotoxicity at 10 µM was -13.1%.

Turning to `Cc1ccc(S(=O)(=O)N2CC[C@H]3CO[C@H](CN(C)C)[C@H]3C2)cc1`, the cytotoxicity at 10 µM is -98.3%.

Turning to `O=C(C1CCC1)N1C[C@@H](c2ccsc2)[C@@H]2CN(C3CCCCC3)CC[C@@H]21`, the cytotoxicity at 10 µM turned out to be 1.32%.

For `c1ccc(NC[C@@H]2CCC[C@@H]3CN(Cc4cccnc4)C[C@@H]32)nc1`, the cytotoxicity at 10 µM was found to be 2.78%.

Consider `Fc1ccc(CN2Cc3nccn3CC(CN3CCOCC3)C2)cc1` (stereo not given), for which the cytotoxicity at 10 µM is -73.7%.

Take `CCN1CCOCC12CCN(c1cnccn1)CC2`: the cytotoxicity at 10 µM was -111%.

On to `Cn1cc(CN2C[C@@H]3COC[C@]3(C(=O)NCCc3ccccc3)C2)cn1`, for which the cytotoxicity at 10 µM is 8.86%.

As to `CC(C)N1CCO[C@@H]2CN(C(=O)NCc3ccccc3)CC[C@@H]2C1`, the cytotoxicity at 10 µM is -102%.

Take `CN1CCN(Cc2cccnc2)C(=O)C12CCN(Cc1ccco1)CC2`: the cytotoxicity at 10 µM is -4.34%.

With `CCOCC(=O)N1C[C@@H]2CCN(c3cnccn3)C[C@@H]2C1`, the cytotoxicity at 10 µM amounted to 1.2%.

Take `COc1ccc(C(=O)N2C[C@@H]3CC[C@H]2CN(C)C3)cc1Cl`: the cytotoxicity at 10 µM was 5.79%.
